Data taken from PMC7429283 (ACS combinatorial science, 2020).
pIC50: −log10 of the molar value.

Columns and labels:
[1] = target: dopamine receptors; settings: cited from earlier work
[2] = target: T1, NTMT1 (Homo sapiens, UniProt Q9BV86); experiment: MALDI-MS methylation inhibition assay; assay type: biochemical; settings: data not shown
T1 sequence (Q9BV86 1-222): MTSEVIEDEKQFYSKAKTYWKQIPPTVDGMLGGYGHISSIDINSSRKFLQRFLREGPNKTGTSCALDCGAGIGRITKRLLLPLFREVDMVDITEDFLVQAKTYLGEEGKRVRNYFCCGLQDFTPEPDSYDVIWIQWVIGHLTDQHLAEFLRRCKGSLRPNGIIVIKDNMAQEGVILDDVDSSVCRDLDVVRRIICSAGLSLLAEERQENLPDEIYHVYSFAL

[3] = target: T1, NTMT1; experiment: SAHH-coupled ThioGlo3 fluorescence assay, 1536-well; assay type: biochemical; settings: IC50, Epigenetic Library qHTS, 1 nM to 57 μM
In short: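 Final mix of His-NTMT1 125 nM, SAHH 10 μM, SAM 100 μM and ThioGlo3 15 μM in 25 mM Tris pH 7.5, 10 mM KCl, 0.01% Triton X-100. Test compounds were pin-transferred in qHTS dilution series, then SPKRIA peptide was added to 1 μM final (4 μL). Incubation was 30 min, read at Ex 340/Em 450. Fluorescence change from the initial read was normalized plate-wise to DMSO and Ac-RCC1-10 controls.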

[4] = target: T1, NTMT1; experiment: MTase-Glo luminescence assay, 1536-well; assay type: biochemical; settings: IC50, Epigenetic Library qHTS, 1 nM to 57 μM
In short: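 His-tagged NTMT1 was expressed with IPTG induction at 15 °C overnight and purified on Ni-NTA. It was used at 125 nM final with 100 μM SAM in 4 μL wells. Optimized SAHH-ThioGlo3 conditions served as the starting point, with kit reagents at recommended concentrations. SAH was converted to ADP and read by luminescence. Data were normalized plate-wise to DMSO and Ac-RCC1-10 controls, then fitted to concentration-response curves.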

[5] = target: cyclin-dependent kinase 1 (CDK1)/cyclin B; settings: cited from earlier work
[6] = test system: NTMT1; settings: cited from earlier work

inhibition in MS testing [2] | Compound | Km [6] | also measured
– | N[C@@H]1CCc2cc(O)c(O)cc2C1 [6,7-ADTN] | – | pIC50 [1]: 8.77
no inhibition | [N-]=[N+]=Nc1nc2c(N)ncnc2n1[C@@H]1O[C@H](CO)[C@@H](O)[C@H]1O [8-Azidoadenosine] | – | pIC50 [3]: 4.61 to 4.77; pIC50 [4]: 4.61 to 4.77
– | CCn1cnc2c(Nc3cccc(Cl)c3)nc(N[C@@H]3CCCC[C@@H]3N)nc21 [CGP 74514A] | – | pIC50 [5]: 7.51
no inhibition | COc1cc2nc(N3CCCC3)nc(NC3CC3)c2cc1OC [NCGC00249822] | – | –
– | APKRQSPLPP | 2 µM | –
– | GPKRIA | 0.5 µM | –
